Data reported in ChEMBL document CHEMBL2346500, “Design and synthesis of dual-action inhibitors targeting histone deacetylases and 3-hydroxy-3-methylglutaryl coenzyme A reductase for cancer treatment” (J Med Chem, 2013).

What was measured:
[1] = biological target: T1, 3-hydroxy-3-methylglutaryl-coenzyme A reductase (Homo sapiens, UniProt P04035); assay: Inhibition of recombinant HMG-CoA reductase (unknown origin) after 10 mins by spectrophotometric analysis
T1 sequence (P04035 whole entry): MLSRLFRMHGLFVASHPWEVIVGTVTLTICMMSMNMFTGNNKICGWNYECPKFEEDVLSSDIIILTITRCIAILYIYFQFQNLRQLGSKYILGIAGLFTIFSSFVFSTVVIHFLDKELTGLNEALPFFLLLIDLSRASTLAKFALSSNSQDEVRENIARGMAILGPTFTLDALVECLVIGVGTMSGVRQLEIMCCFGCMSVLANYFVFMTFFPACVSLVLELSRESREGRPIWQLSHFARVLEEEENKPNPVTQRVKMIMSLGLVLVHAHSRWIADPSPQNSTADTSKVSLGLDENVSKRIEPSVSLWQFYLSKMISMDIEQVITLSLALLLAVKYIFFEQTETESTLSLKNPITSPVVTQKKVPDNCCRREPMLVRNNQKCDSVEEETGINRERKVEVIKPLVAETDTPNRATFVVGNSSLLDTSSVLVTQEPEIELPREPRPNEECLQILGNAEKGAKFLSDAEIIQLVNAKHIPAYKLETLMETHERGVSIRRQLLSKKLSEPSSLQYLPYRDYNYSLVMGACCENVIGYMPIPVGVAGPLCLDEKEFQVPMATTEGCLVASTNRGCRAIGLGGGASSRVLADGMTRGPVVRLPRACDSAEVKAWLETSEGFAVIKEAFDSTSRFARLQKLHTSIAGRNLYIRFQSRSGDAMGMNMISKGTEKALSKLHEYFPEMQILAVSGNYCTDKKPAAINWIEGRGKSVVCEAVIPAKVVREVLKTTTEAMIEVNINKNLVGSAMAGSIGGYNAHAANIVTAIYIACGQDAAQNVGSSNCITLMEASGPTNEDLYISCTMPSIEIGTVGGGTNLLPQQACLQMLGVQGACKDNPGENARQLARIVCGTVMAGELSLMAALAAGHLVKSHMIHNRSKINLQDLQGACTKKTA

Hs68 = assay: Cytotoxicity against human HS68 cells after 72 hrs by MTT assay; assay type: ADME, cell-based; details: Hs68, 72 h
MEF = assay: Cytotoxicity against mouse MEF cells after 72 hrs by MTT assay; assay type: ADME, cell-based
[2] = biological target: Histone deacetylase (Homo sapiens) (UniProt Q13547+O15379+Q9UBN7+Q92769+Q9UQL6+Q8WUI4+Q9BY41+Q96DB2+P56524+Q9UKV0+Q969S8); assay: Inhibition of class 1 HDAC in human A549 cells assessed as increase in histone acetylation after 24 hrs by Western blotting analysis; assay type: cell-based
In short: (§1)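 A549 cells (DMEM, 10% FBS, penicillin/streptomycin, 5% CO2) exposed to compounds at indicated doses for 24 h. Cells lysed on ice, total lysates run on SDS–PAGE and immunoblotted with antibodies to acetyl-histone H3, acetyl-tubulin and actin. Loading normalised to β-actin.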

[3] = biological target: T2, Protein deacetylase HDAC6 (Homo sapiens, UniProt Q9UBN7); assay: Inhibition of recombinant HDAC6 (unknown origin) after 10 mins by fluorimetric analysis
T2 sequence (Q9UBN7 whole entry): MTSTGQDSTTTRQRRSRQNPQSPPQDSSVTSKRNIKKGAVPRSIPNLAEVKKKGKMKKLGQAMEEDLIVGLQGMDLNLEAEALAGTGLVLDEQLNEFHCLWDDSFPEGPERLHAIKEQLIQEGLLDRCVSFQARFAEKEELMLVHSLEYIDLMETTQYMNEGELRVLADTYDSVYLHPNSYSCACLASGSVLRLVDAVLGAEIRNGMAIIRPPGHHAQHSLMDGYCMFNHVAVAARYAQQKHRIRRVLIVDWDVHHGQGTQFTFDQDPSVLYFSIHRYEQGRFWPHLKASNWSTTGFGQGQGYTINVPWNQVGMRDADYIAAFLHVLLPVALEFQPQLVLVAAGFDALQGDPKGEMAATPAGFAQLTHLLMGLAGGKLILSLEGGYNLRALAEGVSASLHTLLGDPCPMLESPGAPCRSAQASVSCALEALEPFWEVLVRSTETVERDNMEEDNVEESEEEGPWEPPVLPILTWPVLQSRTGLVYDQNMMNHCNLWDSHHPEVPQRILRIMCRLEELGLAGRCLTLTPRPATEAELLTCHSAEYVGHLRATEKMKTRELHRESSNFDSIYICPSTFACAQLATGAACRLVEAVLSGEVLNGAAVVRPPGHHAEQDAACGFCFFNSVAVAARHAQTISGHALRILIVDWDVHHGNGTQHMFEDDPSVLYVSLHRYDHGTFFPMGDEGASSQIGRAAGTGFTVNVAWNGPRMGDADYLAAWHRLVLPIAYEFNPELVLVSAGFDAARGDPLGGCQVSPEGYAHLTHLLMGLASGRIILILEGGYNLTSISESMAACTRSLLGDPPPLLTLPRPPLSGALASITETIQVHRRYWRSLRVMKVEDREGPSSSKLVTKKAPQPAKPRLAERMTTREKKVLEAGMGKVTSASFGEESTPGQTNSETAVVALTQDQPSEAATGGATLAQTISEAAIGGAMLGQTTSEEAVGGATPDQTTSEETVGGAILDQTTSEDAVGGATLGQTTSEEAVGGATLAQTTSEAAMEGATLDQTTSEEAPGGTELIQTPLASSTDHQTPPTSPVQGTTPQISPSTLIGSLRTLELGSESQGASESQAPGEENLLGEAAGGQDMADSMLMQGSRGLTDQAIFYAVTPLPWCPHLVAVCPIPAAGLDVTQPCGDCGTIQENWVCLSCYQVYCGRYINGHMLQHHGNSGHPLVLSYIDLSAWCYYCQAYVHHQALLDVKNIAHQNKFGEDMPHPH

Histone deacetylase 1 = Histone deacetylase 1 (Homo sapiens, UniProt Q13547); assay: Inhibition of recombinant HDAC1 (unknown origin) after 10 mins by fluorimetric analysis
Histone deacetylase 2 = Histone deacetylase 2 (Homo sapiens, UniProt Q92769); assay: Inhibition of recombinant HDAC2 (unknown origin) after 10 mins by fluorimetric analysis
[4] = biological target: T3, Protein deacetylase HDAC6 (Homo sapiens) (UniProt Q9UBN7); assay: Inhibition of HDAC6 in human A549 cells assessed as increase in tubulin acetylation after 24 hrs by Western blotting analysis; assay type: cell-based; in short: as §1
T3 sequence (whole entry): T2 sequence (Q9UBN7 whole entry)

A549 [5] = assay: Selectivity index, ratio of IC50 for human HS68 cells to IC50 for human A549 cells; assay type: functional
A549 [6] = assay: Selectivity index, ratio of IC50 for mouse MEF cells to IC50 for human A549 cells; assay type: functional
[7] = biological target: T1, 3-hydroxy-3-methylglutaryl-coenzyme A reductase; assay: Inhibition of HMG-CoA reductase in human A549 cells after 5 mins by spectrophotometric analysis
A549 [8] = assay: Cytotoxicity against human A549 cells after 72 hrs by MTT assay; assay type: functional, cell-based; details: A549, 72 h

Chain of Histone deacetylase 2 (Q92769 whole entry): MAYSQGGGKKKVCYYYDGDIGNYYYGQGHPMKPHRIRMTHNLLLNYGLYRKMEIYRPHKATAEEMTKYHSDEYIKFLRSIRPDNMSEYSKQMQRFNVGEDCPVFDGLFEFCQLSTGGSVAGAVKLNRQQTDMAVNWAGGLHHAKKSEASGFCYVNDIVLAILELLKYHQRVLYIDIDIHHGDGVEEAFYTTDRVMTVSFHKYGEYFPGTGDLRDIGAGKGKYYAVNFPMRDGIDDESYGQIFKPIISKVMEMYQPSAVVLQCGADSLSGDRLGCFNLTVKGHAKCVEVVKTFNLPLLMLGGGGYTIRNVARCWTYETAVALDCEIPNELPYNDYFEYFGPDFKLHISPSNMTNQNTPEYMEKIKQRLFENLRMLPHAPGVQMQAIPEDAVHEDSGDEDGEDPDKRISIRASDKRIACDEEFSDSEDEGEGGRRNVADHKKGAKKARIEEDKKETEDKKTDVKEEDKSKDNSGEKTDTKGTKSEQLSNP
Chain of Histone deacetylase 1 (Q13547 whole entry): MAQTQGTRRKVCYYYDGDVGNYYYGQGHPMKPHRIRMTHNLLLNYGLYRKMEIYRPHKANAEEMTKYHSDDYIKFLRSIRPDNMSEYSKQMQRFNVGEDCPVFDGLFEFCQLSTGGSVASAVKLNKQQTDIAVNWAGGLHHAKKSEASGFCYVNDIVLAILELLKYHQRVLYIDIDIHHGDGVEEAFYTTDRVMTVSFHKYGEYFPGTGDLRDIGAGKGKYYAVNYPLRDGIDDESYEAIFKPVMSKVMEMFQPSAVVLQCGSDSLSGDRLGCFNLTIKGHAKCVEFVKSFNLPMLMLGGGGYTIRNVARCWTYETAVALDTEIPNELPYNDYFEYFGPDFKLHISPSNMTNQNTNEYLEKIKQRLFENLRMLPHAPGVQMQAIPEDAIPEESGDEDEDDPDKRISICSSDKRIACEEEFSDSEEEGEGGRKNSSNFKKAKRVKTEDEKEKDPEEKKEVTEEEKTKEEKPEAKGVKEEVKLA

IC50 [1] [nM] | inhibition [2] | IC50 [3] [nM] | IC50 (Histone deacetylase 1) [nM] | IC50 (Histone deacetylase 2) [nM] | inhibition [4] | SMILES | IC50 (Hs68) [nM] | IC50 (MEF) [nM] | Ratio IC50 (A549 [5]) | Ratio IC50 (A549 [6]) | IC50 [7] [nM] | IC50 (A549 [8]) [nM]
> 10000 | – | – | – | – | – | O=C(CCCCCCC(=O)Nc1ccccc1)NO [VORINOSTAT] | – | – | – | – | – | –
– | – | – | – | – | – | CC[C@H](C)C(=O)O[C@H]1C[C@@H](C)C=C2C=C[C@H](C)[C@H](CC[C@@H]3C[C@@H](O)CC(=O)O3)[C@H]21 [LOVASTATIN] | 23200 | 35000 | – | – | – | –
– | Dose-dependent effect | 127 | 159 | 463 | Dose-dependent effect | C[C@H]1C=C2C=C[C@H](C)[C@H](CC[C@@H]3C[C@@H](O[Si](C)(C)C(C)(C)C)CC(=O)O3)[C@H]2[C@@H](OC(=O)Nc2ccc(-c3cn(CCCCCCC(=O)NO)nn3)cc2)C1 | – | – | – | – | – | –
– | Dose-dependent effect | 34 | 125 | 882 | Dose-dependent effect | C[C@H]1C=C2C=C[C@H](C)[C@H](CC[C@@H]3C[C@@H](O[Si](C)(C)C(C)(C)C)CC(=O)O3)[C@H]2[C@@H](OC(=O)NCc2ccc(-c3cn(CCCCCCC(=O)NO)nn3)cc2)C1 | – | – | – | – | – | –
– | – | – | – | – | – | CC(C)c1c(C(=O)Nc2ccccc2)c(-c2ccccc2)c(-c2ccc(F)cc2)n1CC[C@@H](O)C[C@@H](O)CC(=O)O [ATORVASTATIN] | – | 30700 | – | – | – | –
– | – | 140 | 122 | 658 | – | C[C@H]1C=C2C=C[C@H](C)[C@H](CC[C@@H]3C[C@@H](O[Si](C)(C)C(C)(C)C)CC(=O)O3)[C@H]2[C@@H](OC(=O)NCCCCCCC(=O)NO)C1 | – | – | – | – | – | –
12.3 | Dose-dependent effect | 86.6 | 123 | – | Dose-dependent effect | CC(C)c1c(C(=O)Nc2ccccc2)c(-c2ccccc2)c(-c2ccc(F)cc2)n1CC[C@@H](O)C[C@@H](O)CC(=O)NO | > 100000 | > 100000 | >5.7 | >5.7 | 5700 | –
– | – | – | – | – | – | CCC(C)(C)C(=O)O[C@H]1C[C@@H](C)C=C2C=C[C@H](C)[C@H](CC[C@@H]3C[C@@H](O)CC(=O)O3)[C@H]21 [SIMVASTATIN] | 26400 | 36700 | 1.6 | 2.3 | – | 16300
13.1 | Dose-dependent effect | 69.5 | 63.4 | 414 | Dose-dependent effect | CCC(C)(C)C(=O)O[C@H]1C[C@@H](C)C=C2C=C[C@H](C)[C@H](CC[C@@H](O)C[C@@H](O)CC(=O)NO)[C@H]21 | > 100000 | > 100000 | >5 | >5 | 7900 | –

SMILES | IC50 [1] [nM] | inhibition [2] | IC50 [3] [nM] | IC50 (Histone deacetylase 1) [nM] | IC50 (Histone deacetylase 2) [nM] | inhibition [4] | IC50 (Hs68) [nM] | IC50 (MEF) [nM] | Ratio IC50 (A549 [5]) | Ratio IC50 (A549 [6]) | IC50 [7] [nM] | IC50 (A549 [8]) [nM]
CC(C)c1nc(N(C)S(C)(=O)=O)nc(-c2ccc(F)cc2)c1/C=C/[C@@H](O)C[C@@H](O)CC(=O)NO | – | Dose-dependent effect | – | – | – | Dose-dependent effect | – | – | – | – | 14900 | –
CC[C@H](C)C(=O)O[C@H]1C[C@@H](C)C=C2C=C[C@H](C)[C@H](CC[C@@H](O)C[C@@H](O)CC(=O)NO)[C@H]21 | 16.8 | Dose-dependent effect | 51 | 64.8 | 468 | Dose-dependent effect | > 100000 | > 100000 | >5.6 | >5.6 | 15900 | –
